# Measurements as given in ChEMBL document CHEMBL4190245, “Caffeic Acid Phenethyl Ester from the Twigs of Cinnamomum cassia Inhibits Malignant Cell Transformation by Inducing c-Fos Degradation” (J Nat Prod, 2017).
# The source made the active and inactive calls. The rule behind the calls is not given here.
# Tests used:
# Mus musculus [1] = species: Mus musculus; assay: Induction of proteasome-mediated c-fos degradation in EGF-stimulated mouse JB6 P+ cells assessed as inhibition of c-fos phosphorylation at S32 residue at 0.5 to 1 uM preincubated for 1 hr followed by EGF stimulation and measured after 15 mins by Western blot method
# Outline: (§1)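 JB6 P+ cells were serum-starved 24 h, pretreated 1 h with compound (0.5 and 1 μM), then stimulated with EGF (10 ng/mL) and harvested after 15 min. Lysates (10−60 μg protein) were run on SDS-PAGE and immunoblotted for phospho or total proteins, with chemiluminescent detection.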
# Mus musculus [2] = species: Mus musculus; assay: Inhibition of EGF-induced mouse JB6 P+ cells transformation after 12 days by microscopy based soft agar assay; format: functional
# Outline: (§2)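 Soft agar: 8 × 10^3 cells/mL in 0.3% BME top agar with 10% FBS, compound and EGF or TPA, layered over 0.5% agar in BME with 10% FBS and the same additions; kept 1 to 2 weeks at 37 °C in 5% CO2, colonies counted by microscope; triplicate means ± SD.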
# Mus musculus [3] = species: Mus musculus; assay: Inhibition of TPA-induced mouse JB6 P+ cells transformation after 14 days by microscopy based soft agar assay; format: functional; outline: as §2
# [4] = Cytotoxicity against mouse JB6 P+ cells up to 10 uM after 24 to 48 hrs by CellTiter96 AQueous one solution assay; format: cell-based
# Outline: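 JB6 P+ cells seeded, incubated overnight, then switched to 0.1% FBS MEM and compound added; viability read by MTS reagent at 24 and 48 h; triplicate samples, means ± standard deviation.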
# Mus musculus [5] = species: Mus musculus; assay: Inhibition of EGF-induced cell cycle progression in mouse epidermal JB6 P+ cells assessed as reduction in accumulation at G2/M phase at 0.25 to 1 uM preincubated for 1 hr followed by EGF challenge and measured after 24 hrs by propidium iodide staining-based FACS analysis; format: functional
# Outline: (§3)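 Seeded at 1.5 × 10^5 cells per 60 mm dish, starved 24 h in 0.1% FBS MEM, pretreated 1 h with compound, then EGF (10 ng/mL) for 24 h; cells fixed in cold 70% ethanol overnight, stained with RNase A and propidium iodide for 30 min at room temperature, analysed by flow cytometry; n = 3.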
# Mus musculus [6] = species: Mus musculus; assay: Induction of proteasome-mediated c-fos degradation in EGF-stimulated mouse JB6 P+ cells assessed as reduction in c-fos activity at 0.25 to 1 uM preincubated for 1 hr followed by EGF stimulation
# Outline: (§4)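 The TransAM AP-1 family ELISA was run on cell extracts: wells coated with AP-1 binding oligonucleotide, probed with a c-Fos or p-c-Jun specific primary antibody, then an HRP secondary, and absorbance read at 450 nm; n = 3.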
# [7] = target: Transcription factor Jun (Mus musculus) (UniProt P05627); assay: Effect on phosphorylated c-jun in EGF-stimulated mouse JB6 P+ cells at 0.25 to 1 uM preincubated for 1 hr followed by EGF stimulation; outline: as §4
# Mus musculus [8] = species: Mus musculus; assay: Inhibition of ERK phosphorylation at T202/Y204 residue in EGF-stimulated mouse JB6 P+ cells at 0.5 to 1 uM preincubated for 1 hr followed by EGF stimulation and measured after 15 mins by Western blot method; outline: as §1
# Mus musculus [9] = species: Mus musculus; assay: Inhibition of RSK phosphorylation at T359/S363 residue in EGF-stimulated mouse JB6 P+ cells at 0.5 to 1 uM preincubated for 1 hr followed by EGF stimulation and measured after 15 mins by Western blot method; outline: as §1
# Mus musculus [10] = species: Mus musculus; assay: Inhibition of CREB phosphorylation at S133 residue in EGF-stimulated mouse JB6 P+ cells at 0.5 to 1 uM preincubated for 1 hr followed by EGF stimulation and measured after 15 mins by Western blot method; outline: as §1
# Mus musculus [11] = species: Mus musculus; assay: Inhibition of EGF-induced c-fos mRNA expression in mouse JB6 P+ cells at 0.5 to 1 uM preincubated for 1 hr followed by EGF stimulation and measured after 15 mins by real-time PCR method; format: functional, cell-based
# Outline: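 Compound given 1 h before EGF (10 ng/mL); total RNA extracted 15 min later, reverse-transcribed and c-fos quantified by SYBR Green real-time PCR (95 °C 10 min, then 40 cycles of 95 °C 15 s and 59 °C 1 min); n = 3.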
# Mus musculus [12] = species: Mus musculus; assay: Induction of proteasome-mediated c-fos degradation in EGF-stimulated mouse JB6 P+ cells assessed as reduction in c-fos protein level at 1 uM preincubated for 1 hr followed by EGF stimulation for 15 mins in presence of 10 uM proteasome inhibitor MG132 by Western blot method
# Outline: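 Cells serum-starved 24 h, pretreated with MG132 (10 μM) plus compound (0.5 and 1 μM), collected 15 min after EGF (10 ng/mL); lysates immunoblotted for c-Fos.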
# Mus musculus [13] = species: Mus musculus; assay: Inhibition of EGF-induced cell cycle progression in mouse epidermal JB6 P+ cells assessed as accumulation at G1 phase at 0.25 to 1 uM preincubated for 1 hr followed by EGF challenge measured after 24 hrs by propidium iodide staining-based FACS analysis; format: functional; outline: as §3
# Mus musculus [14] = species: Mus musculus; assay: Induction of proteasome-mediated c-fos degradation in EGF-stimulated mouse JB6 P+ cells assessed as reduction in total c-fos protein level at 0.5 to 1 uM preincubated for 1 hr followed by EGF stimulation and measured after 15 mins by Western blot method; outline: as §1
# Mus musculus [15] = species: Mus musculus; assay: Induction of proteasome-mediated c-fos degradation in EGF-stimulated mouse JB6 P+ cells assessed as reduction in c-fos protein level at 1 uM preincubated for 1 hr followed by EGF stimulation for 15 mins by Western blot method; outline: as §1
# Mus musculus [16] = species: Mus musculus; assay: Inhibition of EGF-induced mouse JB6 P+ cells transformation at 0.25 to 2 uM after 12 days by microscopy based soft agar assay; format: functional; outline: as §2
# Mus musculus [17] = species: Mus musculus; assay: Inhibition of TPA-induced mouse JB6 P+ cells transformation at 0.25 to 2 uM after 14 days by microscopy based soft agar assay; format: functional; outline: as §2
# Mus musculus [18] = species: Mus musculus; assay: Inhibition of EGF-induced cell cycle progression in mouse epidermal JB6 P+ cells assessed as reduction in accumulation at G2/M phase at 0.5 to 1 uM preincubated for 1 hr followed by EGF challenge and measured after 24 hrs by propidium iodide staining-based FACS analysis; format: functional; outline: as §3
# Mus musculus [19] = species: Mus musculus; assay: Induction of proteasome-mediated c-fos degradation (unknown origin) expressed in EGF-stimulated mouse JB6 P+ cells co-expressing AP1-lucifearse assessed as inhibition of AP-1 activation preincubated for 1 hr followed by EGF stimulation for 4 hrs by luciferase reporter gene assay; format: cell-based
# Outline: (§5)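 JB6 P+ cells stably carrying an AP-1 luciferase reporter (kept in 5% FBS MEM with 200 μg/mL G418) were starved 24 h in 0.1% FBS MEM, given compound 1 h before EGF (10 ng/mL) or TPA (20 ng/mL), lysed in phosphate/Triton buffer pH 7.8 and read for firefly luciferase; n = 3.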
# Mus musculus [20] = species: Mus musculus; assay: Induction of proteasome-mediated c-fos degradation (unknown origin) expressed in TPA-stimulated mouse JB6 P+ cells co-expressing AP1-lucifearse assessed as inhibition of AP-1 activation preincubated for 1 hr followed by TPA stimulation for 4 hrs by luciferase reporter gene assay; format: cell-based; outline: as §5
# Mus musculus [21] = species: Mus musculus; assay: Inhibition of EGF-induced cell cycle progression in mouse epidermal JB6 P+ cells assessed as accumulation at G1 phase at 0.5 to 1 uM preincubated for 1 hr followed by EGF challenge measured after 24 hrs by propidium iodide staining-based FACS analysis; format: functional; outline: as §3
# Transcription factor Jun (Mus musculus), sequence (P05627 whole entry): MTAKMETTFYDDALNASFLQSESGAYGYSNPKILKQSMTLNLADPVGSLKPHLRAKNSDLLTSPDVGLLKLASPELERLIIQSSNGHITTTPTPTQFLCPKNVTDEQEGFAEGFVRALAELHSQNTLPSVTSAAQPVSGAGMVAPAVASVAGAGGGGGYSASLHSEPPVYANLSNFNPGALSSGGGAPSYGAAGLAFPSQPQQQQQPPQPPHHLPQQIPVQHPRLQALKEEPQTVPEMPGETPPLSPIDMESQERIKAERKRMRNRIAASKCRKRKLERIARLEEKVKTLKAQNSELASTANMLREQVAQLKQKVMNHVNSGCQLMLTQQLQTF
compound,measurement,setting,value
O=C(/C=C/c1ccc(O)c(O)c1)OCCc1ccccc1 [CAFFEIC ACID PHENETHYL ESTER],Activity,Mus musculus [1],Active
same,inhibition,Mus musculus [2],Dose-dependent effect
same,inhibition,Mus musculus [3],Dose-dependent effect
same,Activity,[4],Non-Toxic
same,inhibition,Mus musculus [5],Active
same,Activity,Mus musculus [6],Active
same,Activity,[7],inactive
same,inhibition,Mus musculus [8],inactive
same,inhibition,Mus musculus [9],inactive
same,inhibition,Mus musculus [10],inactive
same,inhibition,Mus musculus [11],inactive
same,Activity,Mus musculus [12],inactive
same,inhibition,Mus musculus [13],Active
same,Activity,Mus musculus [14],Active
same,Activity,Mus musculus [15],Active
O=C(O)/C=C/c1ccc(O)c(O)c1 [CAFFEIC ACID],Activity,Mus musculus [1],inactive
same,inhibition,Mus musculus [16],inactive
same,inhibition,Mus musculus [17],inactive
same,Activity,[4],Non-Toxic
same,inhibition,Mus musculus [18],inactive
same,Activity,Mus musculus [19],inactive
same,Activity,Mus musculus [20],inactive
same,inhibition,Mus musculus [21],inactive
same,Activity,Mus musculus [14],inactive
